Source: ChEMBL document CHEMBL4765286, “Identification and development of non-cytotoxic cell death modulators: Impact of sartans and derivatives on PPARγ activation and on growth of imatinib-resistant chronic myelogenous leukemia cells” (Eur J Med Chem, 2020)
Active and inactive are the calls of the source. The calls are words filed in the database; no cut-off is given here.

Experiments:
[1] = Cytotoxicity against human HS5 cells assessed as cell death at 10 uM measured after 72 hrs by Propidium iodide stain based FACS analysis; conditions: hs5, 72 h
Summary of the method: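 HS-5 cells seeded at 0.5×10^5 per well and treated with compound or DMSO vehicle (final DMSO ≤0.1%) for 72 h. Harvested cells stained with PI/Triton-X100 for 2 h at 4 °C. Dead cells were counted by flow cytometry as nuclei in the sub-G1 window. Mean +SEM of ≥3 independent experiments.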

COS-7 [2] = test: Cytotoxicity against African green monkey COS7 cells assessed as effect on metabolic activity at 10 uM measured after 72 hrs by MTT assay; format: ADME, cell-based; conditions: chlorocebus aethiops, cos-7, 72 h
Summary of the method: (§1)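 COS-7 cells seeded at 2×10^3 per well in triplicate, grown 24 h, then exposed to test agent or DMSO vehicle (final DMSO ≤0.1%) for 72 h. Metabolic activity read with a modified MTT (EZ4U) kit. Background from FCS-containing medium plus substrate subtracted. Expressed relative to vehicle control set to 100%. Mean +SD of ≥3 independent experiments.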

COS-7 [3] = test: Cytotoxicity against African green monkey COS7 cells assessed as effect on metabolic activity at 20 uM measured after 72 hrs by MTT assay; format: ADME, cell-based; conditions: chlorocebus aethiops, cos-7, 72 h; summary of the method: as §1
[4] = target: T1, Signal transducer and activator of transcription 5A (Homo sapiens) (UniProt P42229); test: Inhibition of STAT5 in imatinib-resistant human K562 cells assessed as effect on STAT5 expression in presence of imatinib at 10 uM measured after 6 hrs by Western blot assay; format: cell-based
T1 sequence (whole entry): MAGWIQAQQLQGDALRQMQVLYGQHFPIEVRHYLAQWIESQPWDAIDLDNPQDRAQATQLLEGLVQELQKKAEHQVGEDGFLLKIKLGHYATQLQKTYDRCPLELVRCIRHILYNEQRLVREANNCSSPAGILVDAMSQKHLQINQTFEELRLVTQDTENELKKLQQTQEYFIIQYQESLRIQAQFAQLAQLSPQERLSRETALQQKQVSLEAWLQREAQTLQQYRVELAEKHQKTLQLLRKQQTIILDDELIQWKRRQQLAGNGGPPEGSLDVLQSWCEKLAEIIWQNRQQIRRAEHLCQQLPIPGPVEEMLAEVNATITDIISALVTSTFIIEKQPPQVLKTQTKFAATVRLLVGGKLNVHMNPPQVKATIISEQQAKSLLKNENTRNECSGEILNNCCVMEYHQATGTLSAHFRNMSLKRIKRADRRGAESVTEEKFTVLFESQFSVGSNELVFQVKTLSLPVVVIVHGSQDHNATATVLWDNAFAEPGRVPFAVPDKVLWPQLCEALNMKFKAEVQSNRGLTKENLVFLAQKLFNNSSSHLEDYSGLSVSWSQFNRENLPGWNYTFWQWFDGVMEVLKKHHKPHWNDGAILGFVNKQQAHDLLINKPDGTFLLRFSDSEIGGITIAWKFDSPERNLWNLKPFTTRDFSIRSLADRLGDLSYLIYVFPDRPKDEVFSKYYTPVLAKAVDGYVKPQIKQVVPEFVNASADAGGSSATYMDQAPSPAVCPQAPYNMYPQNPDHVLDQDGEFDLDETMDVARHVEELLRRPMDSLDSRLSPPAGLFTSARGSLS

[5] = Modulation of cell death in imatinib-resistant human K562 cells assessed by increase in imatinib-mediated cell death in presence of presence of imatinib at 2.5 uM measured after 72 hrs by Propidium iodide stain based FACS assay (reference value: 17%); format: functional
[6] = target: T2, Peroxisome proliferator-activated receptor gamma (Homo sapiens, UniProt P37231); test: Agonist activity at human PPARgammaDEF receptor expressed in african green monkey COS7 cells transfected with pGal5-TK-pGL3/pRenilla-CMV assessed as intrinsic activity measured after 39 hrs by dual luciferase reporter assay; format: cell-based
T2 sequence (P37231 whole entry): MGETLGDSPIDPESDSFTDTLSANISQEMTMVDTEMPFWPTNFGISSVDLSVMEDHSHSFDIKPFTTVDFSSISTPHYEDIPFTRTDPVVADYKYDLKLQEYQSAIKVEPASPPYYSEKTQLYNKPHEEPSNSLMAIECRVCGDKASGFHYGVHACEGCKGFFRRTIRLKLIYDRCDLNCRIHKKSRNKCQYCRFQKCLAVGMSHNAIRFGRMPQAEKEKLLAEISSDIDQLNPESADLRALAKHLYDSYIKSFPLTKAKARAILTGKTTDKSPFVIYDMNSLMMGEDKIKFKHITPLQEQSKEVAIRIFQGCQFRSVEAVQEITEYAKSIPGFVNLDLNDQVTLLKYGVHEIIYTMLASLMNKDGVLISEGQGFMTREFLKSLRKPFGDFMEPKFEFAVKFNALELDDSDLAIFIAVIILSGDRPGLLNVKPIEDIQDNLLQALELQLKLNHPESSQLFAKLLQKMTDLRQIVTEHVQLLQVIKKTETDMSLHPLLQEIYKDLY

[7] = target: T1, Signal transducer and activator of transcription 5A (Homo sapiens); test: Inhibition of STAT5 phosphorylation in imatinib-resistant human K562 cells in presence of imatinib at 10 uM measured after 6 hrs by Western blot assay; format: cell-based
Summary of the method: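 K562-resistant cells (a doxorubicin-resistant K562 subclone, KD225) kept in RPMI 1640 with 10% FCS. Cells received 1 µM imatinib alone or with 10 µM compound for 6 h. Immunoblots were probed for STAT5 and for pSTAT5 (Tyr694/699), with GAPDH as loading control, and developed by ECL. Densitometry was normalised to the imatinib-only control set to 100%.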

[8] = Modulation of cell death in imatinib-resistant human K562 cells assessed by increase in imatinib-mediated cell death in presence of presence of imatinib measured after 72 hrs by Propidium iodide stain based FACS assay (reference value: 17%); format: functional

With `CCc1ccc(CCOc2ccc(CC3SC(=O)NC3=O)cc2)nc1` (centres undefined) [PIOGLITAZONE] the Activity [1] was “Non-Toxic”, the Activity (COS-7 [2]) was “Non-Toxic” and the Activity (COS-7 [3]) was “Non-Toxic”.

With `CCCc1nc2c(C)cc(-c3nc4ccccc4n3C)cc2n1Cc1ccc(-c2ccccc2C(N)=O)cc1` the inhibition [4] was “inactive”, the Activity [5] was 50% and the EC50 [6] was 9.1 µM. For the same compound, the Activity [1] was “Non-Toxic”, the Activity (COS-7 [2]) was “Non-Toxic” and the inhibition [7] was “Active”. For the same compound, the Activity (COS-7 [3]) was “Non-Toxic” and the Activity [8] was 89%.

In the case of `CCCc1nc2c(C(=O)O)cccc2n1Cc1ccc(-c2ccccc2C(=O)O)cc1`, the inhibition [4] is reported as “inactive”, the Activity [1] is reported as “Non-Toxic” and the Activity (COS-7 [2]) is reported as “Non-Toxic”. The inhibition [7] was “inactive”, the Activity (COS-7 [3]) was “Non-Toxic” and the Activity [8] was 12%.

With `CCCc1nc2cccc(C(=O)OC)c2n1Cc1ccc(-c2ccccc2C(=O)OC)cc1` the inhibition [4] was “inactive”, the Activity [5] was 50% and the Activity [1] was “Non-Toxic”. The Activity (COS-7 [2]) was “Non-Toxic”, the inhibition [7] was “Active” and the Activity (COS-7 [3]) was “Non-Toxic”. The Activity [8] was 83%.

With `CCCc1nc(C(C)(C)O)c(C(=O)O)n1Cc1ccc(-c2ccccc2-c2nnn[nH]2)cc1` [OLMESARTAN] the Activity [1] was “Non-Toxic”, the Activity (COS-7 [2]) was “Non-Toxic” and the Activity (COS-7 [3]) was “Non-Toxic”.

In the case of `CCOc1nc2cccc(C(=O)O)c2n1Cc1ccc(-c2ccccc2-c2nnn[nH]2)cc1` [CANDESARTAN], the Activity [1] is reported as “Non-Toxic”, the Activity (COS-7 [2]) is reported as “Non-Toxic” and the Activity (COS-7 [3]) is reported as “Non-Toxic”. It also gave an Activity [8] of 42%.

With `CCCCC1=NC2(CCCC2)C(=O)N1Cc1ccc(-c2ccccc2-c2nnn[nH]2)cc1` [IRBESARTAN] the Activity [1] was “Non-Toxic”, the Activity (COS-7 [2]) was “Non-Toxic” and the Activity (COS-7 [3]) was “Non-Toxic”. It also gave an Activity [8] of 31%.

For `CCOc1nc2cccc(C(=O)OC(C)OC(=O)OC3CCCCC3)c2n1Cc1ccc(-c2ccccc2-c2nnn[nH]2)cc1` (centres undefined) [CANDESARTAN CILEXETIL], the Activity [1] was “Non-Toxic”, the Activity (COS-7 [2]) was “Non-Toxic” and the Activity (COS-7 [3]) was “Non-Toxic”.

For `CCCc1nc2c(C(=O)O)cccc2n1Cc1ccc(-c2ccccc2C(=O)OC)cc1`, the inhibition [4] was “inactive”, the Activity [1] was “Non-Toxic” and the Activity (COS-7 [2]) was “Non-Toxic”. The inhibition [7] was “Active”, the Activity (COS-7 [3]) was “Non-Toxic” and the Activity [8] was 56%.

For `CCCc1nc2cccc(C(=O)O)c2n1Cc1ccc(-c2ccccc2C(=O)O)cc1`, the inhibition [4] was “inactive”, the Activity [1] was “Non-Toxic” and the Activity (COS-7 [2]) was “Non-Toxic”. For the same compound, the inhibition [7] was “inactive”, the Activity (COS-7 [3]) was “Non-Toxic” and the Activity [8] was 12%.

With `CCCc1nc2c(C)cc(-c3nc4ccccc4n3C)cc2n1Cc1ccc(-c2ccccc2C(=O)O)cc1` [TELMISARTAN] the inhibition [4] was “inactive”, the Activity [1] was “Non-Toxic” and the Activity (COS-7 [2]) was “Non-Toxic”. For the same compound, the inhibition [7] was “Active”, the Activity (COS-7 [3]) was “Non-Toxic” and the Activity [8] was 63%.

With `CCCc1nc(C(C)(C)O)c(C(=O)OCc2oc(=O)oc2C)n1Cc1ccc(-c2ccccc2-c2nnn[nH]2)cc1` [OLMESARTAN MEDOXOMIL] the Activity [1] was “Non-Toxic”, the Activity (COS-7 [2]) was “Non-Toxic” and the Activity (COS-7 [3]) was “Non-Toxic”.

In the case of `CCCc1nc2c(C(=O)OC)cccc2n1Cc1ccc(-c2ccccc2C(=O)OC)cc1`, the inhibition [4] is reported as “inactive”, the Activity [5] is reported as 50% and the Activity [1] is reported as “Non-Toxic”. The Activity (COS-7 [2]) was “Non-Toxic”, the inhibition [7] was “Active” and the Activity (COS-7 [3]) was 20%. It also gave an Activity [8] of 83%.

For `CCCCc1nc(Cl)c(CO)n1Cc1ccc(-c2ccccc2-c2nn[nH]n2)cc1` [LOSARTAN], the Activity [1] was “Non-Toxic”, the Activity (COS-7 [2]) was “Non-Toxic” and the Activity (COS-7 [3]) was “Non-Toxic”.
